Bioassay records from PubChem.
GC-B act – GC-B (human) receptor activation | P20594 | AID 1920062 | 370,000 tested, 0.11% active | activation, % at 10 µM | HEK293-GC-B cells, CNP EC30, cGMP TR-FRET; 0% at EC30 CNP, 100% saturating CNP;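 active means activation at 10 µM reaching about 35% in either raw or pattern-adjusted values, limit read from the data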
Arrestin-AP2 inh – inhibitors of human beta-arrestin and AP2 interaction | FITC-arrestin peptide / GST-AP2 beads, flow cytometry; AP2 beta2 appendage carries R879A mutation | AID 504490 | 340,000 tested, 0.31% active | inhibition, % at 10 µM;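 active means inhibition above a set limit, near 3 SD of compounds lacking own fluorescence, cut at about 54% in these data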
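Measured by: flow cytometry, FL1 (488/535 nm); Material: AP2 appendage R879A on GSH beads; Evaluation: percent response; Timing: pre-incubation 12 min, peptide binding 1 h, room temperature; Also added: 50 nM FITC-arrestin peptide; Medium: PBS with 0.05% Tween 20 and 0.1% BSA.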
GalR3 antag – blocks the human galanin receptor 3 | O60755 | HEK293 GalR3-CNG cAMP membrane potential fluorescence; galR3 body fused to GalR1 C-terminus | AID 651719 | inhibition, % at 3 µM | 360,000 tested, 0.44% active;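 active means inhibition above the screen-wide average plus 3 SD, cut at about 13% in these data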;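 further: forskolin and galanin both at EC90 stimulate the cells; cAMP rise reported by CNG channel membrane potential dye signal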
NPR1 activator – GC-A (human) enzyme activation. HEK293 GC-A cells, cGMP TR-FRET, EC30 ANP; 0% at EC30 ANP, 100% saturating ANP. activation, % at 10 µM. 370,000 tested, 0.14% active; in the data active means activation above about 40%
GalR3 antag conf – confirmation of human galanin receptor 3 antagonists | shares compounds with GalR3 antag | HEK293 GalR3 CNG cAMP biosensor, membrane potential fluorescence; galR3 fused to GalR1 carboxy tail; challenged with forskolin and galanin at EC90 | inhibition, % at 3 µM | 1,600 tested, 59% active | AID 652245;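 active means inhibition above the primary screen's cutoff, the mean inhibition of all screened compounds plus 3 SD, cut at about 13% in these data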
HEK-CNG parental – counter-screen for GalR3 antagonists: nonspecific agonists in parental HEK-CNG cells. 1,600 tested, 10% active. activation, % at 3 µM. AID 652268. shares compounds with GalR3 antag. HEK293-CNG parental cells, cAMP membrane potential fluorescence; normalised: DMSO wells 0%, forskolin wells 100%; in the data active means activation above about 1.3%
A number is an active result. In the library only some 0.94% were active in any assay of this set; here they are far more common.

`CC(Cc1ccsc1)NCc1cn[nH]c1-c1ccc(F)cc1F` (centres undefined) gave GC-B act inactive, Arrestin-AP2 inh inactive, GalR3 antag inactive and NPR1 activator inactive.
For O=C(O)C(Br)Br the results were GC-B act inactive, GalR3 antag inactive and NPR1 activator inactive.
Screening C=CCN1C[C@H](C)N(C(c2ccc(C(=O)N(CC)CC)cc2)c2cccc(OC)c2)CC1C (some centres undefined) returned GC-B act inactive, GalR3 antag inactive and NPR1 activator inactive.
For CC1OC(OC2C=C3CCC4C(CCC5(C)C(c6ccc(=O)oc6)CCC45O)C3(C)CC2)C(O)C(OC2OC(CO)C(O)C(O)C2O)C1O (centres undefined) the results were GC-B act inactive, Arrestin-AP2 inh inactive, GalR3 antag 14, NPR1 activator inactive, GalR3 antag conf 39 and HEK-CNG parental 4.1.
Screening COc1ccc2c(C)c(CC(=O)N3C[C@H]4C[C@@H](C3)c3cccc(=O)n3C4)c(=O)oc2c1C returned GC-B act inactive, Arrestin-AP2 inh inactive, GalR3 antag 20, NPR1 activator inactive, GalR3 antag conf inactive and HEK-CNG parental inactive.
`C[C@H]1CNCCN1c1ccc(N2CC[C@H](O)C2)c(C#N)c1` gave GC-B act inactive, GalR3 antag inactive and NPR1 activator inactive.
CCn1c(C)c(C(=O)O)c2cc(OC)ccc21 was read as GC-B act inactive, Arrestin-AP2 inh inactive, GalR3 antag 13, NPR1 activator inactive, GalR3 antag conf inactive and HEK-CNG parental inactive.
`COc1ccc(CNCCc2c(C)[nH]c3ccc(OC(F)(F)F)cc23)c(OC)c1` gave GC-B act inactive, Arrestin-AP2 inh inactive, GalR3 antag 24, NPR1 activator inactive, GalR3 antag conf 90 and HEK-CNG parental inactive.
